# Active and inactive are the calls of the source.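 How the source made its calls, unless noted: active means viability loss from added drug above about 55%, and viability with drug at most 40%, in both replicates (limit read from the data, passing the limit was not always enough); inconclusive means both conditions met in only one replicate; inactive means neither replicate meets both conditions.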
# What was measured:
# [1] = reducers of endogenous Her2 protein level, primary screen, SKBR3 breast tumor cells, AlphaScreen, ATP viability (AID 461;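 active means Her2 level under about 52% in both replicate screens, with viability over 70% of control, limit read from the data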;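 on Her2 level: lower value means less Her2 protein in the cells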;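 on viability: percent of carrier control wells set as 100% viability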); details: 18-24 h, measured here: SKBR3 viability, ATP luminescence, at 10 µM
# [2] = biological target: Receptor tyrosine-protein kinase erbB-2 (Homo sapiens) (UniProt P04626); experiment: as above; details: 18-24 h, at 10 µM, stronger effect = lower value
# [3] = SK-BR-3 cell growth inhibitors, pilot screen, 24 h, human (AID 572;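 active means viability at or below 10% of carrier control in both of two separate runs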;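 further: compound exposure lasted between 18 and 24 h rather than exactly 24 h; 100% = carrier-treated control wells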); details: SK-BR-3 viability, CellTiter-Glo luminescence, at 10 µM, stronger effect = lower value
# [4] = HUVEC growth inhibition – cell-based, human, primary screen (AID 575;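 active means viability at or below 30% in both replicate assays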;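 further: 100% = median of untreated cell wells with 0.1% DMSO on each plate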); details: HUVEC proliferation, CellTiter-Glo luminescence, 72 h; at 10 µM; stronger effect = lower value
# Summary of the method: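 Timing: 72 h treatment at 37 °C; material: HUVEC primary cells; technique: CellTiter-Glo luminescence measuring cellular ATP; controls: vehicle and MePR control wells; measure: percent of median DMSO-control luminescence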
# [5] = growth inhibitors of H69AR lung tumor, primary screen, human, duplicate replicates (AID 580;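 active means viability at or under a set limit in both replicates, limit being median viability minus 3 SD, cut at about 48% in these data, passing the limit was not always enough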;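 further: 100% = mean luminescence of untreated wells and 0% = no signal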); details: H69AR lung tumor cells viability, ATP luminescence, 72 h; at 10 µM; stronger effect = lower value
# [6] = reversal of MRP1-mediated doxorubicin resistance, pilot screen, H69AR cells, doxorubicin co-treatment (AID 601); details: CellTiter-Glo, 72 h, at 10 µM; for differential viability (reversal): stronger effect = higher value
# [7] = 384-well plate pilot, post-Golgi transport modulator project, inhibition of yeast transport mutant growth (AID 636; in the data active means inhibition above about 31%); details: absorbance 615 nm, about 18 h, stronger effect = higher value
# [8] = growth suppression of yeast trafficking mutant, preliminary HTS, modulators of trafficking downstream of Golgi apparatus project, 1536-format plate, OD 615 nm (AID 637; in the data active means inhibition above about 30%); details: yeast transport mutant growth, absorbance 615 nm, 18 h; stronger effect = higher value
# [9] = H69AR cells + 2 uM doxorubicin, measured here: viability with 2 uM doxorubicin, stronger effect = lower value
# [10] = H69AR cells, compound alone cytotoxicity
# Sequence of Receptor tyrosine-protein kinase erbB-2 (Homo sapiens) (P04626 whole entry, looked up): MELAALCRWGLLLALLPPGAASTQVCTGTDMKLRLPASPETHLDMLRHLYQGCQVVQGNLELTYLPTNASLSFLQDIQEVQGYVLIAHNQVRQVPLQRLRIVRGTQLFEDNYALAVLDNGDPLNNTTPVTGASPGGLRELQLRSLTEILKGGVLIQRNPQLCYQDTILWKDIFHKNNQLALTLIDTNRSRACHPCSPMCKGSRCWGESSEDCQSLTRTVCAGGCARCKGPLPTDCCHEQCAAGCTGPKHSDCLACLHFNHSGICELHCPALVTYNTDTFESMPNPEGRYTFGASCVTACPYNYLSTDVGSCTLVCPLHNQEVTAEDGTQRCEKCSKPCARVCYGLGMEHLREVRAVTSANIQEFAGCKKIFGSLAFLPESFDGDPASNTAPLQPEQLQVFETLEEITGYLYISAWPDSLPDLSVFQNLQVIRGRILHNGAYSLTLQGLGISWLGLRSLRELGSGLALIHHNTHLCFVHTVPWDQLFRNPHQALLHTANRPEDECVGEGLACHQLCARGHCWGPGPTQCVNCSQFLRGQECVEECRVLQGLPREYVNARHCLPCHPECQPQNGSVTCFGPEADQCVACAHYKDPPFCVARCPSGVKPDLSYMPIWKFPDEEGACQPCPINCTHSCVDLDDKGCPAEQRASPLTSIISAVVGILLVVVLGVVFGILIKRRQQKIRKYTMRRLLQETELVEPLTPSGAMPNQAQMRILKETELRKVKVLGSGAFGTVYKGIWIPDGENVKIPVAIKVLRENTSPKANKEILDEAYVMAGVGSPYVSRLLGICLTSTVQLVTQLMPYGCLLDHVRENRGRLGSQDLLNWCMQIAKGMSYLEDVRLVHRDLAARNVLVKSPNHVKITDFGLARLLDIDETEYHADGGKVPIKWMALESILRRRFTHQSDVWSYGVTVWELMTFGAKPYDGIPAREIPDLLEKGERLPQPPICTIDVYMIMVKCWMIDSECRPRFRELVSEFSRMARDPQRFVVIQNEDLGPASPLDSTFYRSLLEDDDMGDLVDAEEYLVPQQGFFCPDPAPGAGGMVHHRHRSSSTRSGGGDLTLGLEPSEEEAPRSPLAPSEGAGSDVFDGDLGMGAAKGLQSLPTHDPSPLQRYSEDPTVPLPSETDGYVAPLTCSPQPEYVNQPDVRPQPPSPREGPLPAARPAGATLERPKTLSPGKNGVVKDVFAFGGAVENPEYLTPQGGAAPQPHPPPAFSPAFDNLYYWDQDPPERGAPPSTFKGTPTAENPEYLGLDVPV
SMILES,viability [1] [%],Her2 level [2],viability [3],viability [4],viability [5],differential viability (reversal) ([6]; H69AR cells + 2 uM doxorubicin),"viability [6, 9] [%]","viability [6, 10] [%]",inhibition [7],inhibition [8]
CCOc1ccc2[nH]c(=O)c(CN(Cc3ccccc3)C(=O)N3CCCC3)cc2c1,100,77% (inactive),100% (inactive),78.4% (inactive),82.1% (inactive),1.97% (inactive),80.1,82.1,-2.5% (inactive),-1.9% (inactive)
COc1ccc(OC)c(-c2nnc(SCC(=O)NC3CCCCC3)o2)c1,93.5,99.5% (inactive),93.5% (inactive),96.2% (inactive),98.5% (inactive),6.21% (inactive),92.2,98.5,0% (inactive),-13.4% (inactive)
O=C(CSc1nnc(-c2ccccc2Cl)n1Cc1ccco1)Nc1ccc2c(c1)OCCO2,83.5,80% (inactive),83.5% (inactive),93.9% (inactive),77.7% (inactive),-12.8% (inactive),90.5,77.7,-3.07% (inactive),-4.75% (inactive)
CCN1C(=O)N(CC)C2C1N(C(C)=O)C(=O)N2C(C)=O (stereo not given),107,102% (inactive),107% (inactive),104% (inactive),94.8% (inactive),11.9% (inactive),83,94.8,-5.66% (inactive),-2.18% (inactive)
COc1ccc(C(=O)NCCCCCC(=O)O)cc1OC,125,99% (inactive),125% (inactive),90.5% (inactive),92.2% (inactive),-8.78% (inactive),101,92.2,-7.24% (inactive),-3.33% (inactive)
Cc1ncoc1C(=O)Nc1cccc(Cl)c1C,104,114% (inactive),104% (inactive),113% (inactive),101% (inactive),15.6% (inactive),85.1,101,-3.78% (inactive),0.33% (inactive)
O=C1CSC(c2cccc(F)c2)N1c1ccccc1F (stereo not given),86,102% (inactive),86% (inactive),98.8% (inactive),97.5% (inactive),9.31% (inactive),88.2,97.5,-4.87% (inactive),7.38% (inactive)
COc1ccc(N(C(=O)c2ccco2)C(C(=O)NC2CCCC2)c2ccc(N(C)C)cc2)cc1OC (stereo not given),100,123% (inactive),100% (inactive),91.2% (inactive),90% (inactive),-14.6% (inactive),105,90,-1.3% (inactive),-8.5% (inactive)
NC(=O)c1nsnc1-c1ccccc1O,105,124% (inactive),105% (inactive),99.9% (inactive),90.2% (inactive),-6.96% (inactive),97.2,90.2,2.24% (inactive),16.8% (inactive)
CC(=O)NCCn1ccc2ccccc21,117,106% (inactive),117% (inactive),96.4% (inactive),91.7% (inactive),-3.84% (inactive),95.5,91.7,-4.13% (inactive),3.93% (inactive)
CCOC(=O)CSc1nnc(-c2cccnc2)n1Cc1ccccc1,91.5,108% (inactive),91.5% (inactive),106% (inactive),96.4% (inactive),0.125% (inactive),96.2,96.4,1.45% (inactive),-12.3% (inactive)
CC(=O)c1cccc(NC(=O)N2C3CCC2CC(O)(c2cccnc2)C3)c1 (stereo not given),102,98.5% (inactive),102% (inactive),100% (inactive),106% (inactive),9.59% (inactive),96.7,106,0.41% (inactive),-5.83% (inactive)
CCn1c(=O)cc(SCC(=O)NCC2CCCO2)c2ccccc21 (stereo not given),89,87% (inactive),89% (inactive),88.7% (inactive),87% (inactive),8.63% (inactive),78.4,87,-3.03% (inactive),-7.27% (inactive)
COC(=O)Nc1ccccc1C(=O)N1CCCCC1,100,93% (inactive),100% (inactive),95.8% (inactive),99% (inactive),6.15% (inactive),92.9,99,-5.33% (inactive),-0.49% (inactive)

# From PubChem BioAssay
